≈ marks a conversion by molar mass, not a printed value. Calls of active or inactive are those of the source. The rule behind the calls is not given here.
How the values were obtained:
Candida albicans [1] = assay: Antimicrobial activity against Candida albicans RCMB 05036 assessed as diameter of zone inhibition at 100 ug/ml after 48 hrs by agar well diffusion assay; type: functional; details: for zone of inhibition at 100 µg/mL: RCMB 05036, 48 h, read-out: DIZ
Outline: (§1)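 Agar well diffusion on malt agar plates seeded with the fungus, using 1 cm wells. Plates were held at 4°C for 1 h for diffusion, then incubated at 28°C. Inhibition zone diameters were measured at 48 h. Amphotericin B was the positive control. Run in triplicate, with the mean zone reported.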

Candida albicans [2] = assay: Antimicrobial activity against Candida albicans RCMB 05036 after 48 hrs by serial dilution method; type: functional; details: RCMB 05036, 48 h
Outline: (§2)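 Serial twofold dilution in microtiter plates starting from a 100 mmol stock in DMSO; final concentrations 125 down to 0.12 […]. Incubated at 28°C and read on a microplate reader after 48 h. Amphotericin B was the reference. Run in triplicate, with the average taken. MIC was the lowest concentration inhibiting growth.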

Aspergillus fumigatus [3] = assay: Antimicrobial activity against Aspergillus fumigatus RCMB 02568 assessed as diameter of zone inhibition at 100 ug/ml after 48 hrs by agar well diffusion assay; type: functional; details: for zone of inhibition at 100 µg/mL: RCMB 02568, 48 h, read-out: DIZ; outline: as §1
Aspergillus fumigatus [4] = assay: Antimicrobial activity against Aspergillus fumigatus RCMB 02568 after 48 hrs by serial dilution method; type: functional; details: RCMB 02568, 48 h; outline: as §2
Escherichia coli [5] = assay: Antimicrobial activity against Escherichia coli RCMB 010052 assessed as diameter of zone inhibition at 100 ug/ml after 24 hrs by agar well diffusion assay; type: functional; details: for zone of inhibition at 100 µg/mL: RCMB 010052, 24 h, read-out: DIZ
Outline: (§3)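 Agar well diffusion on nutrient agar plates seeded with the bacterium, using 1 cm wells. Plates were held at 4°C for 1 h for diffusion, then incubated at 37°C. Inhibition zone diameters were measured at 24 h. Ciprofloxacin was the positive control. Run in triplicate, with the mean zone reported.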

[6] = system: Mycobacterium tuberculosis; assay: Antimycobacterial activity against Mycobacterium tuberculosis RCMB 010126 clinical isolate after 7 days by MABA; type: functional
Outline: (§4)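 Inoculum from fresh LJ culture resuspended in 7H9-S broth with casitone, glycerol and OADC, adjusted to McFarland No. 1 and diluted 1:20. Serial two-fold compound dilutions in 7H9-S; isoniazid reference. Incubated 7 days at 37°C in air, then Alamar blue added and incubated overnight. Percent inhibition = 1 − (test well/growth-control mean) × 100; MIC = lowest concentration preventing blue-to-pink change.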

[7] = system: Mycobacterium tuberculosis; assay: Antimycobacterial activity against Mycobacterium tuberculosis RCMB 010126 clinical isolate assessed as inhibition zone after 7 days by MABA; type: functional; outline: as §4
Staphylococcus aureus [8] = assay: Antimicrobial activity against Staphylococcus aureus RCMB 010028 assessed as diameter of zone inhibition at 100 ug/ml after 24 hrs by agar well diffusion assay; type: functional; details: for zone of inhibition at 100 µg/mL: RCMB 010028, 24 h, read-out: DIZ; outline: as §3
Streptococcus pneumoniae [9] = assay: Antimicrobial activity against Streptococcus pneumoniae RCMB 010010 assessed as diameter of zone inhibition at 100 ug/ml after 24 hrs by agar well diffusion assay; type: functional; details: for zone of inhibition at 100 µg/mL: RCMB 010010, 24 h, read-out: DIZ; outline: as §3
Pseudomonas aeruginosa [10] = details: RCMB 010043, 100 ug/ml
Escherichia coli [11] = assay: Antimicrobial activity against Escherichia coli RCMB 010052 after 24 hrs by serial dilution method; type: functional; details: RCMB 010052, 24 h
Outline: as §2, with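 “37°C” for “28°C”, “24” for “48”, “Ciprofloxacin” for “Amphotericin B”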

Staphylococcus aureus [12] = assay: Antimicrobial activity against Staphylococcus aureus RCMB 010028 after 24 hrs by serial dilution method; type: functional; details: RCMB 010028, 24 h
Outline: as §2, with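 “37°C” for “28°C”, “24” for “48”, “Ciprofloxacin” for “Amphotericin B”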

Streptococcus pneumoniae [13] = assay: Antimicrobial activity against Streptococcus pneumoniae RCMB 010010 after 24 hrs by serial dilution method; type: functional; details: RCMB 010010, 24 h
Outline: as §2, with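 “37°C” for “28°C”, “24” for “48”, “Ciprofloxacin” for “Amphotericin B”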

Pseudomonas aeruginosa [14] = details: RCMB 010043
[15] = Mycobacterium tuberculosis, RCMB 010126, 168 h

## C[C@@H]1[C@H](O)[C@@H](C)/C=C/C=C/C=C/C=C/C=C/C=C/C=C/[C@H](O[C@@H]2O[C@H](C)[C@@H](O)[C@H](N)[C@@H]2O)C[C@@H]2O[C@](O)(C[C@@H](O)C[C@@H](O)[C@H](O)CC[C@@H](O)C[C@@H](O)CC(=O)O[C@H]1C)C[C@H](O)[C@H]2C(=O)O [AMPHOTERICIN B]
Candida albicans [1]
  zone of inhibition at 100 µg/mL: 25.4 mm
Candida albicans [2]
  MIC: 0.98 µg/mL (≈ 1.06 µM)
Aspergillus fumigatus [3]
  zone of inhibition at 100 µg/mL: 23.7 mm
Aspergillus fumigatus [4]
  MIC: 1.95 µg/mL (≈ 2.11 µM)

## O=C(N/N=C/c1ccc(F)cc1)c1c[nH]c2cc(Cl)ccc2c1=O
Candida albicans [1]
  zone of inhibition at 100 µg/mL: 14.4 mm
Escherichia coli [5]
  zone of inhibition at 100 µg/mL: 12.5 mm
[6]; [15]
  MIC: 12.5 µg/mL (≈ 36.3 µM)
[7]
  inhibition zone (IZ): 36.42 mm
Staphylococcus aureus [8]
  zone of inhibition at 100 µg/mL: 16.2 mm
Streptococcus pneumoniae [9]
  zone of inhibition at 100 µg/mL: 16.9 mm
Pseudomonas aeruginosa [10]
  DIZ: inactive
Aspergillus fumigatus [3]
  zone of inhibition at 100 µg/mL: 16.8 mm

## Cc1nc(-c2ccc(Cl)cc2)ccc1C(=O)N/N=C/c1ccc(Cl)cc1Cl
Escherichia coli [11]
  MIC: 1.95 µg/mL (≈ 4.66 µM)
Candida albicans [1]
  zone of inhibition at 100 µg/mL: 17.4 mm
Escherichia coli [5]
  zone of inhibition at 100 µg/mL: 21.3 mm
[6]; [15]
  MIC: 12.5 µg/mL (≈ 29.8 µM)
[7]
  inhibition zone (IZ): 35.38 mm
Staphylococcus aureus [8]
  zone of inhibition at 100 µg/mL: 19.3 mm
Streptococcus pneumoniae [9]
  zone of inhibition at 100 µg/mL: 21.3 mm
Candida albicans [2]
  MIC: 15.6 µg/mL (≈ 37.3 µM)
Staphylococcus aureus [12]
  MIC: 3.9 µg/mL (≈ 9.31 µM)
Streptococcus pneumoniae [13]
  MIC: 1.95 µg/mL (≈ 4.66 µM)
Pseudomonas aeruginosa [10]
  DIZ: inactive
Aspergillus fumigatus [3]
  zone of inhibition at 100 µg/mL: 19.3 mm
Pseudomonas aeruginosa [14]
  MIC: inactive
Aspergillus fumigatus [4]
  MIC: 3.9 µg/mL (≈ 9.31 µM)

## Cc1ccc(/C=N/NC(=O)c2c[nH]c3ccc(Cl)cc3c2=O)cc1
Candida albicans [1]
  zone of inhibition at 100 µg/mL: 12.1 mm
Escherichia coli [5]
  diameter of the inhibition zone (DIZ): inactive
[6]
  MIC: inactive
[7]
  inhibition zone (IZ): inactive
Staphylococcus aureus [8]
  diameter of the inhibition zone (DIZ): inactive
Streptococcus pneumoniae [9]
  zone of inhibition at 100 µg/mL: 20.4 mm
Pseudomonas aeruginosa [10]
  DIZ: inactive
Aspergillus fumigatus [3]
  zone of inhibition at 100 µg/mL: 10.3 mm

## Cc1nc(-c2ccc(Cl)cc2)ccc1C(=O)N/N=C/c1ccc(F)cc1
Candida albicans [1]
  diameter of the inhibition zone (DIZ): inactive
Escherichia coli [5]
  diameter of the inhibition zone (DIZ): inactive
[6]; [15]
  MIC: 6.24 µg/mL (≈ 17 µM)
[7]
  inhibition zone (IZ): 40.31 mm
Staphylococcus aureus [8]
  diameter of the inhibition zone (DIZ): inactive
Streptococcus pneumoniae [9]
  diameter of the inhibition zone (DIZ): inactive
Pseudomonas aeruginosa [10]
  DIZ: inactive
Aspergillus fumigatus [3]
  diameter of the inhibition zone (DIZ): inactive

## O=C(N/N=C/c1ccc(Cl)cc1)c1c[nH]c2cc(Cl)ccc2c1=O
Escherichia coli [11]
  MIC: 7.81 µg/mL (≈ 21.7 µM)
Candida albicans [1]
  zone of inhibition at 100 µg/mL: 15.2 mm
Escherichia coli [5]
  zone of inhibition at 100 µg/mL: 18.3 mm
[6]; [15]
  MIC: 99.8 µg/mL (≈ 277 µM)
[7]
  inhibition zone (IZ): 19.35 mm
Staphylococcus aureus [8]
  zone of inhibition at 100 µg/mL: 16.2 mm
Streptococcus pneumoniae [9]
  zone of inhibition at 100 µg/mL: 17.1 mm
Candida albicans [2]
  MIC: 31.2 µg/mL (≈ 86.8 µM)
Staphylococcus aureus [12]
  MIC: 31.2 µg/mL (≈ 86.8 µM)
Streptococcus pneumoniae [13]
  MIC: 15.6 µg/mL (≈ 43.4 µM)
Pseudomonas aeruginosa [10]
  DIZ: inactive
Aspergillus fumigatus [3]
  zone of inhibition at 100 µg/mL: 17.3 mm
Pseudomonas aeruginosa [14]
  MIC: inactive
Aspergillus fumigatus [4]
  MIC: 15.6 µg/mL (≈ 43.4 µM)

## NNC(=O)c1ccncc1 [ISONIAZID]
[6]; [15]
  MIC: 0.75 µg/mL (≈ 5.47 µM)
[7]
  inhibition zone (IZ): inactive

## Cc1nc(-c2cccc(Cl)c2)ccc1C(=O)N/N=C/c1ccc(F)cc1
Candida albicans [1]
  diameter of the inhibition zone (DIZ): inactive
Escherichia coli [5]
  diameter of the inhibition zone (DIZ): inactive
[6]; [15]
  MIC: 3.12 µg/mL (≈ 8.48 µM)
[7]
  inhibition zone (IZ): 52.34 mm
Staphylococcus aureus [8]
  diameter of the inhibition zone (DIZ): inactive
Streptococcus pneumoniae [9]
  diameter of the inhibition zone (DIZ): inactive
Pseudomonas aeruginosa [10]
  DIZ: inactive
Aspergillus fumigatus [3]
  diameter of the inhibition zone (DIZ): inactive

## Cc1nc(-c2ccc(Cl)cc2)ccc1C(=O)N/N=C/c1ccc(Cl)cc1
Candida albicans [1]
  diameter of the inhibition zone (DIZ): inactive
Escherichia coli [5]
  diameter of the inhibition zone (DIZ): inactive
[6]; [15]
  MIC: 12.5 µg/mL (≈ 32.5 µM)
[7]
  inhibition zone (IZ): 36.24 mm
Staphylococcus aureus [8]
  diameter of the inhibition zone (DIZ): inactive
Streptococcus pneumoniae [9]
  diameter of the inhibition zone (DIZ): inactive
Pseudomonas aeruginosa [10]
  DIZ: inactive
Aspergillus fumigatus [3]
  diameter of the inhibition zone (DIZ): inactive

From ChEMBL document CHEMBL4130356, “Design, synthesis and 2D QSAR study of novel pyridine and quinolone hydrazone derivatives as potential antimicrobial and antitubercular agents” (Eur J Med Chem, 2017)
